ARNT TACC3 PPI – disruptors of human ARNT/TACC3 interaction. Q9Y6A5. AID 623870. 390,000 tested, 0.66% active. inhibition, % at 9.99 µM. AlphaScreen His-ARNT PAS-B/GST-TACC3 binding, luminescence; TACC3 fragment carries E629A point mutation;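 active = mean inhibition of replicates at least 50% and at least half of replicates each reaching 50%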;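 note: 0% = complete ARNT plus TACC3 wells and 100% = ARNT alone without TACC3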
SR-BI DiI inh – inhibitors of mouse SR-BI mediated HDL lipid uptake; ldlA[mSR-BI] CHO cells, DiI-HDL uptake fluorescence, 3 h; inhibition, % at 12.5 µM; 320,000 tested, 0.96% active; Q61009;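 active = mean replicate inhibition of at least 70% and a set share of replicates each scoring 70 or more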;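 note: 0% = median of neutral control wells and 100% = median of positive control wells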
Target sequence (Q61009 whole entry, looked up): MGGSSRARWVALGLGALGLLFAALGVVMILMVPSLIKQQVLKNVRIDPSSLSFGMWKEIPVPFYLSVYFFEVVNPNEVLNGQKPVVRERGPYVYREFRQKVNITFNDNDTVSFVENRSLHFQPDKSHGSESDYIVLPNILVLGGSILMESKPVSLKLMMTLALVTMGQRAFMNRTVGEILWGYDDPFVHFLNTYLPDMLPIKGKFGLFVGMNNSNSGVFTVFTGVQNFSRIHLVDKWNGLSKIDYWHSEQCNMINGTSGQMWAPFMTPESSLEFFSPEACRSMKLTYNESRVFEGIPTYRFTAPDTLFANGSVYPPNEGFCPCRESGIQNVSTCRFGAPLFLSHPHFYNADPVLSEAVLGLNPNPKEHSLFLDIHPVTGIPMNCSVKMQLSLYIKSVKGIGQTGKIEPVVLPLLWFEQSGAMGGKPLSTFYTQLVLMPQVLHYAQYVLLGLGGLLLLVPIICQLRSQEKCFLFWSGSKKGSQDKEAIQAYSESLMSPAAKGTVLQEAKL
SR-BI DiI-HDL act – enhances SR-BI lipid uptake from DiI-HDL. CHO ldlA[mSR-BI] cells, DiI-HDL uptake fluorescence, 3 h; 100 = double the neutral-control signal. activation, % at 12.5 µM. 320,000 tested, 0.096% active. AID 504775;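 active = mean replicate activation of at least 60% and every replicate at or above 60%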;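 note: 0% = median plate neutral-control signal and 100% = twice that signal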
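Material: SR-BI-overexpressing, LDLR-lacking CHO cells | Dosing: Single compound concentration, delivered by pin transfer | Probe or stimulus: Labelled HDL, 10 µg/mL | Signal: Bottom-read cell fluorescence after medium removal, ex 550/em 595 nm | Schedule: 3 h, 37 °C | Evaluation: HDL uptake via cellular fluorescence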
CAL PDZ FP-1 – blocks peptide binding to the human CAL PDZ domain. Q9HD26. purified CAL PDZ, TMR-peptide fluorescence polarization, 1 h. inhibition, % at 24.9 µM. 300,000 tested, 0.92% active. AID 602252;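 active = mean inhibition of at least 30% with at least half of replicates also reaching 30%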;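 note: 0% = DMSO neutral control and 100% = excess unlabeled competitor peptide PRC23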
miR122 inh – blocks miR-122 activity in Huh7 sensor cells; Huh7 miR-122 Renilla luciferase sensor, 48 h; neutral wells = 0, positive control = 100; activation (reporter increase), % at 12.5 µM; 340,000 tested, 0.3% active;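 active = mean replicate activation score at least 90 and every replicate individually at or above 90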;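 note: higher luciferase means less miR-122 activity so hits act as miR-122 inhibitors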
CAL PDZ FP-2 – inhibitors of human CAL PDZ peptide binding | inhibition, % at 20 µM | 330,000 tested, 0.02% active | Q9HD26 | AID 504414 | purified CAL PDZ, TMR-peptide fluorescence polarization, 1 h;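 active = highest replicate inhibition of at least 40%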;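 note: plate controls were DMSO neutral control wells for no effect and unlabeled competitor peptide control wells for full effect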
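Control set: unlabelled peptide and DMSO controls / Material: purified CerCALP PDZ construct / Timing: 1 h incubation at room temperature before polarization reading / Doses: 20 µM, one dose / Detection: fluorescence polarization (mP)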
An asterisk follows results filed as active; . = no result shown; [ ] = another dose, or the depositor's remark. Only some compounds are listed: those with a hit (about 2.1% of all), similar ones and a draw of the others.

SMILES | ARNT TACC3 PPI | SR-BI DiI inh | SR-BI DiI-HDL act | CAL PDZ FP-1 | miR122 inh | CAL PDZ FP-2
COc1ccccc1N1CC(C)(C)C(=O)N(C(=O)c2c(F)cccc2Cl)C1=S | -4 | 19 | -19 | 81* | 2 | -1
C/C(=N\NC(=O)c1cc2ccccc2cc1O)c1cccs1 | -6 | -7 | 7 | -4 | . | -1
O=C(NCC[C@H]1CC[C@@H](NS(=O)(=O)c2cccc(F)c2)[C@H](CO)O1)c1cnccn1 | -13 | . | . | . | . | .
COCCOc1ccc(C(F)(F)F)cc1NC(=O)c1ccc(F)cc1 | -5 | 40 | -40 | -7 | . | 0
C[C@@H]1CCCCO[C@@H](CN(C)C(=O)c2ccncc2)[C@H](C)CN([C@@H](C)CO)C(=O)c2cc(NC(=O)C3CCCCC3)ccc2O1 | -8 | . | . | . | -3[16.7 µM] | .
CCCNC(=O)N(C)C[C@@H]1Oc2ncc(C#CCc3ccccc3)cc2C(=O)N([C@@H](C)CO)C[C@@H]1C | . | . | . | . | 3[16.7 µM] | .
CCNC(=O)NC(=O)c1csc([N+](=O)[O-])c1 | 1 | -21 | 21 | 41* | . | -1
O=C(NCC1CC1)[C@H]1[C@H](CO)[C@H]2Cn3c(ccc(-c4ccccc4)c3=O)[C@H]2N1Cc1cocn1 | -4 | . | . | . | -9[16.7 µM] | .
CNC(=O)c1ccc(-c2sc3nc(N4CCOCC4)c4c(c3c2N)CCCC4)o1 | -30 | 87* | -87 | -3 | -8 | -1
CN1C(=O)/C(=C/c2ccc(OCc3ccccc3F)cc2)NC1=S | -4 | 21 | -21 | 7 | -9 | 1
Cc1cc(C)c(O)c(-c2cc(C(=O)Nc3cccnc3)[nH]n2)c1 | -4 | . | . | -4 | . | -3
COCC(=O)N1[C@H](CO)[C@H](c2ccccc2)[C@@H]1CNC(=O)c1ccccn1 | 4 | . | . | . | 108*[16.7 µM] | .
S=c1sc2c(Cl)ncnc2n1-c1ccccc1 | 69* | 10 | -10 | . | 10 | -1
Cc1ccc2c(CC(=O)N3CCN(S(=O)(=O)c4ccccc4)CC3)coc2c1 | -1 | 8 | -8 | -3 | 4 | -2
Cc1ccc(C)c(S(=O)(=O)Nc2ccc(S(=O)(=O)Nc3ncccn3)cc2)c1 | -4 | -15 | 15 | -5 | -14 | 0
COc1ccc(NC(=O)N2CCCCN3[C@@H](CO)[C@H](c4ccc(-c5ccccc5C)cc4)[C@@H]3C2)cc1 | 26 | . | . | . | -8[16.7 µM] | .
O=C(c1ccncc1)N1N=C(c2ccc(Br)cc2)CC1c1ccccc1O (stereo not drawn) | -3 | 75* | -75 | -1 | 3 | -5
CC(Oc1ccc(Cl)cc1)c1ccnn1S(=O)(=O)c1ccc(Cl)cc1 (stereo not drawn) | 0 | -8 | 8 | -4 | 111* | -3
CCCNc1nc2c(c(=O)[nH]c(=O)n2C)n1Cc1cccc(Br)c1 | -10 | 9 | -9 | 36* | -4 | .
COC(=O)[C@]1(Cc2ccccc2)N=C(c2ccc(OCCCO)cc2)O[C@@H]1c1ccccc1N=[N+]=[N-] | 12 | . | . | . | . | .
COCCN=c1scc(-c2cccs2)n1/N=C(\C)c1ccco1 | 46* | 8 | -8 | 4 | 5 | -3
COc1ccc(S(=O)(=O)N2CCOCC2)cc1NC(=O)CN1CCCCCC1 | 0 | -2 | 2 | 36* | . | 32
COc1ccc(NC(=O)N(C)C[C@@H]2Oc3ccc(NS(=O)(=O)c4ccc(C)cc4)cc3CC(=O)N([C@@H](C)CO)C[C@@H]2C)cc1 | . | . | . | . | -7[16.7 µM] | .
N=C(N)SCc1ncccc1O | 50* | . | . | -5 | -2 | -2
CNC(=S)N/N=C/c1cn(CCOc2ccc(OC)cc2)c2ccccc12 | 0 | 78* | -78 | -4 | . | -2
SMILES | ARNT TACC3 PPI | SR-BI DiI inh | SR-BI DiI-HDL act | CAL PDZ FP-1 | miR122 inh | CAL PDZ FP-2
COc1ccc(OC)c(-c2oc3ccccc3c(=O)c2O)c1 | 1 | 13 | -6 | -6 | -12 | -2
Cn1nc(-c2ccccc2F)c2cc(C(=O)Nc3ccc4c(c3)OCCO4)sc21 | -3 | 60 | -60 | -2 | 6 | -2
NC(=S)NN=Cc1nccc2c(C(F)(F)C(F)(F)C(F)(F)F)cccc12 | . | . | . | . | -2 | .
C[C@@H]1CN([C@H](C)CO)C(=O)c2cc(NC(=O)Cn3cnnn3)ccc2O[C@@H]1CN(C)C | -8 | . | . | . | 5[16.7 µM] | .
COc1ccc(/C=N/N=C2/NC(=O)C(CC(=O)NC(N)=O)S2)cc1 (stereo not drawn) | -1 | -10 | 10 | 49* | . | 0
Cc1ccc(NC(=O)c2cc(NC(=O)c3ccco3)ccc2N2CCCCC2)cc1 | -51 | 73* | -73 | -3 | 4 | -1
COc1ccccc1-n1c(=S)[nH]c2c(sc(=S)n2-c2ccccc2C)c1=O | 16 | -41 | 41 | 75* | . | 1
C[C@@H]1CN([C@@H](C)CO)C(=O)c2cccc(NC(=O)c3cnccn3)c2O[C@H]1CN(C)Cc1ccc(C(F)(F)F)cc1 | 2 | . | . | . | 152*[16.7 µM] | .
CCCCc1c(O)nc(SCC(=O)NC(C)(C)C)n(-c2ccccc2C)c1=O | 8 | -8 | 8 | 4 | -2 | -1
Cc1ccc(Nc2cc(C)nn2-c2nc(C)cc(C)n2)cc1 | -1 | 12 | -12 | -5 | -4 | -1
CN1C(=O)c2cc(NC(=O)c3ccc(Cl)cc3)ccc2OC[C@@H]2O[C@@H](CC(=O)NCc3cccc(F)c3)CC[C@@H]21 | 12 | . | . | . | -25[16.7 µM] | .
C[C@@H]1CCCCO[C@@H](CN(C)Cc2ccncc2)[C@@H](C)CN([C@@H](C)CO)C(=O)c2cc(NC(=O)Nc3ccccc3)ccc2O1 | -4 | . | . | . | -4[16.7 µM] | .
CC(=O)Nc1sc(N/N=C/c2ccccc2)nc1-c1ccc(C)cc1 | -5 | . | . | -1 | . | 1
COc1ccc(-c2nn(-c3ccccc3)cc2/C=N/Nc2ccc(S(N)(=O)=O)cc2[N+](=O)[O-])cc1OC | 4 | 79* | -79 | -9 | . | .
CCOc1ccccc1NC(=O)CCCNC(=O)Cn1cnc2sc(C)c(C)c2c1=O | -3 | 72* | -72 | -4 | -2 | 0
Cc1ccc(S(=O)(=O)N2CCN(C(=O)CN3C(=O)NC(C)(c4ccc5ccccc5c4)C3=O)CC2)cc1 (stereo not drawn) | -5 | 8 | -8 | 73* | -3 | -2
